# Screening results as filed in PubChem.
# Only some compounds are listed: those with a hit (about 2% of all), similar ones and a draw of the others.
# PG9 binder: small molecules binding HIV-1 gp120 antibody PG9 | TR-FRET gp120-PG9 antibody binding | inhibition, % at 6.7 µM | 0.43% of 360,000 active | AID 624416; in the data active = inhibition above about 8.5%
# Rev-erbA mod: modulates human Rev-erb alpha binding to DNA; Rev-erbα–FITC-DNA binding, fluorescence polarization, 90 min; activity, % at 10 µM; 0.79% of 370,000 active; AID 1259318;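 active = activity above about 14%, limit read from the data; passing the limit was not always enough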;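 note: 0% = DMSO wells with 35 nM protein and 100% = DMSO wells with 750 nM protein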
# Target sequence (P20393 whole entry, looked up): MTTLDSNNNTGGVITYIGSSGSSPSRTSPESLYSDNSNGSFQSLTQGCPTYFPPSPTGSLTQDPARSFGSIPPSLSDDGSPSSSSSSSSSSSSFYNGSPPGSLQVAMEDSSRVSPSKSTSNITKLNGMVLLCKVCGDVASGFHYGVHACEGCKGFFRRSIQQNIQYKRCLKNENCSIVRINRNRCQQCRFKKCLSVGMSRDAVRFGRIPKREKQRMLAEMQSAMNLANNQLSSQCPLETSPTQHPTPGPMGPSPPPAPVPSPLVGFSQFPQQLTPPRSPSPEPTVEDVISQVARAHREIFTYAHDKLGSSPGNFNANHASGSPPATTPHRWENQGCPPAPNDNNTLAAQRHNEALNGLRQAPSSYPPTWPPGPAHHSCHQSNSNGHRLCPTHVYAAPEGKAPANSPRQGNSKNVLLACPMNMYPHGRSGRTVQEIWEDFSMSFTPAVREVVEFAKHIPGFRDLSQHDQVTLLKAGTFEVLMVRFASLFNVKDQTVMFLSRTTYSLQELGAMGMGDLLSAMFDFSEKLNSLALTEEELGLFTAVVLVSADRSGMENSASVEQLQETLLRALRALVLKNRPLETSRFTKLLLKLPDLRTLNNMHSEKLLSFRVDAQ
# NR2E3 ag-1: human photoreceptor-specific nuclear receptor agonism; CHO-S Gal4-NCOR/VP16-NR2E3 two-hybrid, luciferase; 0.35% of 360,000 active; AID 602229; Q9Y5X4; inhibition of corepressor binding, % at 3.98 µM;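 active = inhibition above the mean of all tested compounds plus 3 SD, cut at about 70% in these data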;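 note: 0% = DMSO with NR2E3 transfected cells and 100% = cells lacking NR2E3 construct; higher means lower luciferase signal from less NR2E3 corepressor binding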
# Neddylation inh: blocks human cullin neddylation | P61081+Q13564 | TR-FRET cullin neddylation, biochemical | calls only at 25 µM | 0.58% of 360,000 active | AID 651699; in the data active = inhibition above about 36%
# NR2E3 ag-2: agonists of human nuclear receptor NR2E3. GST-NR2E3/biotin-RetCOR TR-FRET, 1536-well. 0.12% of 320,000 active. inhibition of corepressor binding, % at 4.78 µM. AID 2300. Q9Y5X4;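 active = percent inhibition above the cutoff of mean plus 3 SD of all tested compounds, set per screening campaign, cut at about 20% in these data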;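 note: 0% = DMSO wells and 100% = biotin wells as full block of FRET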
#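 Material – GST-tagged NR2E3 plus biotinylated RetCOR corepressor · Quantity – NR2E3 fusion 1.35 nM · Times – 5 h incubation at 4 °C · Medium – pH 7.5 Tris-based buffer · Technique – TR-FRET, Eu(K)-anti-GST donor, streptavidin-D2 acceptor, ex 340, em 617/671 nm · Benchmarks – high control biotin, low control 0.6% DMSO · Format – 1536-well plates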
# Rev-erbA confirm: confirmation of modulators of human Rev-erb alpha DNA binding; Rev-erb alpha FITC-DNA binding, fluorescence polarization, 90 min; activation, % at 25 µM; shares compounds with Rev-erbA mod; 61% of 3,000 active; AID 1259319;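 active = activation at or above a set limit, or at least 3 SD above the negative control mean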;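 note: 0% = 35 nM protein with DMSO and 100% = 750 nM protein high control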
# RORg counter: counter-screen for Rev-erb alpha modulators: RORgamma DNA binding; IC50, µM; purified RORgamma protein-FITC-DNA binding, fluorescence polarization; 8% of 910 active; shares compounds with Rev-erbA mod;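 active = Compounds whose fitted half-maximal concentration for disrupting protein-DNA binding is below 10 micromolar; the record names Rev-erb in its text, so the target is in doubt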
# * marks the source's active call; other numbers are inactive results; i = inactive; x = not tested or not shown.
SMILES,PG9 binder,Rev-erbA mod,NR2E3 ag-1,Neddylation inh,NR2E3 ag-2,Rev-erbA confirm,others
O=C(COC(=O)c1ccc(F)c(S(=O)(=O)N2CCOCC2)c1)c1ccc(Cl)cc1,-1,0,-13,i,3,x,
CC(=O)S[C@@H]1CC2=CC(=O)CC[C@]2(C)[C@H]2CC[C@@]3(C)[C@@H](CC[C@@]34CCC(=O)O4)C12 (stereo not given in full),x,-6,x,x,x,x,
COC(=O)CCC(=O)c1oc2ccc(Cl)cc2c1NC(=O)CCCN1C(=O)c2ccccc2C1=O,1,41*,7,i,2,28*,
COc1ccccc1N(C(=O)c1snc(C(N)=O)c1N)C(C(=O)NCc1ccccc1)c1ccc(C)o1 (stereo not given),0,-1,9,x,x,x,
O=C(/C=C1\OCc2ccccc21)c1ccccc1,1,13*,x,i,x,-4,
O=C1CN(C(=O)COc2ccccc2Cl)c2ccccc2N1,1,-6,-12,i,1,x,
Cn1nnnc1Sc1ncnc2scc(-c3cccs3)c12,x,x,x,x,3,x,
CC1CCC2(CC1)CCC2NCc1ccc(Br)cc1 (stereo not given),x,0,x,x,x,x,
COC1=CC(=O)C[C@@H](C)C12Oc1c(Cl)c(OC)cc(OC)c1C2=O (stereo not given in full),x,-11,x,x,x,x,
COc1ccc(CCNC(=O)c2ccc3ccccc3n2)cc1OC,0,-2,-22,i,6,x,
O=C(CSc1nc(-c2ccccc2)cc(C(F)(F)F)n1)N1CCOCC1,0,-3,-31,i,0,x,
CCOc1ccc(C2C(C#N)=C(N)SC(N)=C2C#N)c(OCC)c1,1,-3,2,i,6,x,
CCOc1ccc2cc(C#N)c(SCC(=O)N3CCC(C)CC3)nc2c1,-1,70*,-11,i,2,34*,
CCCCCCCCN1C(=O)[C@@H](CC(=O)NCc2cccc(C(F)(F)F)c2)C[C@@]2(C(=O)OC)C1=C[C@H](C1CCCC1)O[C@@H]2C,0,-3,x,x,x,x,
COc1ccc(-c2nc3c(c(=O)c4ccccc4n3C)c(=O)n2Cc2ccccc2)cc1,1,48*,-32,i,-1,50*,RORg counter=>40
CCCCCCNC(=O)C(C#N)c1nc2ccccc2nc1N1CCOCC1 (stereo not given),-2,40*,20,i,-1,34*,RORg counter=>40
CCOc1ccc(NC(=O)CCSc2ccc3ccccc3n2)cc1,-1,82*,-14,i,3,46*,RORg counter=>40
Cc1cccc(Cl)c1NC(=O)N(C)c1ccccc1,3,16*,x,x,x,1,
C[n+]1cc(C(=O)N2CCCCC2)ccc1/C=C/c1c[nH]c2ccccc12,-10,75*,-1,i,-1,58*,RORg counter=>40
COC(=O)c1ccc2nc(Nc3nc4ccc(F)cc4s3)sc2c1,2,48*,27,i,-1,54*,
COC(=O)Cn1c(=NC(=O)c2cc(OC)cc(OC)c2)sc2cc(OC)ccc21,2,31*,-22,i,-3,5,
c1ccc(CN2CCN(c3ncnc4sccc34)CC2)cc1,x,3,x,x,x,x,
Cc1cc(N(CCO)CCO)ccc1N=Nc1cc(F)ccc1F,-1,54*,-53,i,-1,29*,
OCC1SC(O)C(O)C(O)C1O (stereo not given),-1,-3,x,x,x,x,
Cc1ccc(NC(=O)C2CCCN(c3ncccn3)C2)cc1C (stereo not given),-5,-2,-25,i,-4,x,
Cc1ccc(NC(=O)c2sc(Cl)nc2-c2ccccc2)cc1C,3,53*,-18,i,-1,38*,RORg counter=>40
CCC(CC)COC(=O)C1=C(C)NC(=O)NC1c1ccc(OC)cc1 (stereo not given),-2,21*,-19,i,1,20*,
NC(=O)[C@@H]1CCCN1C(=O)[C@@H](Cc1ccccc1)NC(=O)[C@H]1O[C@@H](n2ccc(N)nc2=O)[C@H](O)[C@@H]1O,0,-1,x,x,x,x,
c1ccc(-c2nc(-n3nc4ccccc4n3)nc3ccccc23)cc1,0,2,5,i,1,x,
